Each structure is given as a SMILES string. Activity calls are given as the source filed them.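 Rule for the calls, unless noted: active = visually confirmed hit in the image check and inhibition above 20%; inconclusive = visually confirmed hit but inhibition not above 20%; inactive = no visual hit in the image check.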

Experiment [1] in a line: inhibitors of TNFa-induced NFkB p65 translocation, primary screen, imaging, HUVEC, MLSMR starter and 10KST1 sets (AID 438;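 active = inhibition above 20% together with a positive visual image hit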;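 note: compound added about 3h40 before a 20 min TNFalpha stimulation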;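 for inhibition: signal is the nuclear over cytoplasmic p65 intensity ratio per well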). Conditions: HUVEC TNFa-induced p65 nuclear translocation; cell count: measured here: nuclei count (cytotoxicity indicator), at 2.08 µM; inhibition: at 2 µM, stronger effect = higher value, 0% TNFa-plus-vehicle, 100% no-TNFa wells.
Experiment [2] in a line: inhibitors of E-selectin induction by TNFa, primary screen, imaging, HUVEC, immunofluorescence, MLSMR starter and 10KST1 sets (AID 487).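 For inhibition: signal is fraction of cell area covered by stained E-selectin grains.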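 For nuclei count: 100% = median nuclei count of all wells on the same plate.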 Conditions: HUVEC TNFalpha-induced E-selectin immunofluorescence imaging, at 2 µM; inhibition: stronger effect = higher value; nuclei count: measured here: cell number, toxicity.
A short description of experiment [3]: DUSP6 inhibitors restoring Erk phosphorylation by chemical complementation, primary imaging in DUSP6-transfected HeLa (AID 609;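 active = compounds giving at least 50% inhibition in the cell-based MKP-3 phosphatase rescue imaging test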;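 for inhibition: phospho-Erk level distribution per well compared with pooled transfected vehicle control wells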). Conditions: HeLa MKP-3 transfected, phospho-Erk imaging KS statistic, at 10 µM, cells stimulated with TPA for 15 min.
Experiment [4] concerns the target Dual specificity protein phosphatase 6 (Homo sapiens) (UniProt Q16828). Described as above. Conditions: HeLa MKP-3 transfected, phospho-Erk imaging KS statistic; at 10 µM; stronger effect = higher value; cells stimulated with TPA for 15 min.
Experiment [5] deals with Voltage-gated potassium channel subunit beta-2 (Rattus norvegicus) (UniProt P62483). Briefly: KvBeta enzyme negative modulators, primary screen, biochemical, NADPH fluorescence (AID 622;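 active = fluorescence slope higher than the sample average by over 3 SD, cut at about -0.22 in these data, passing the limit was not always enough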;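 note: slope of raw intensity against log time taken from 70 to 1610 s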). Particulars: recombinant KvBeta, 4-cyanobenzaldehyde reduction, at 10 µM, stronger effect = higher value.
Sequence of Voltage-gated potassium channel subunit beta-2 (Rattus norvegicus) (P62483 whole entry, looked up): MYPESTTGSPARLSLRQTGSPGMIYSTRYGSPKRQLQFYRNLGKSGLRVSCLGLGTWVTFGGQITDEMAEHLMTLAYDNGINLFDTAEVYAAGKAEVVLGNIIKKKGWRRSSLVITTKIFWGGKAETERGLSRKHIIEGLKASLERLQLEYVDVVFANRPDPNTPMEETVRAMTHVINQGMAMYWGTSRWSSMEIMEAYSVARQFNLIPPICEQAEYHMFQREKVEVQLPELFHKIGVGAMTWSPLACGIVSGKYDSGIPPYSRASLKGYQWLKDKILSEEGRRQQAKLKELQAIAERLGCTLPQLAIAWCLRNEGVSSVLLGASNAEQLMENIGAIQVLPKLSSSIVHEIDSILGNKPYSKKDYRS
For experiment [6] the target is unchanged. Briefly: KvBeta positive modulators, primary screen, biochemical, NADPH fluorescence (AID 623;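 active = NADPH fluorescence slope more negative than the mean of all samples by about 3 SD, 99.7% confidence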;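 note: fluorescence intensity change per second fitted from 20 to 320 s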). Particulars: Recombinant KvBeta, NADPH fluorescence decrease slope, 10 min; at 10 µM; stronger effect = lower value.
Experiment [7] has as its target Muscarinic acetylcholine receptor M4 (Homo sapiens) (UniProt P08173). Briefly: compounds altering M4/GIRK thallium flux, either direction, primary screen, M4 allosteric agonist project, cell-based, HEK293 M4/GIRK, BTC-AM (AID 625;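 active = fluorescence slope after compound addition differing from the mean of all tested samples at 99.7% confidence, mostly higher but some lower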;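 note: thallium influx through GIRK channels coupled to M4 in HEK293 cells with BTC-AM dye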). Particulars: at 10 µM, actives lie on both sides. In short, it runs like this:
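Assay system: HEK293 cells with M4 receptor and GIRK channels / Controls: carbachol and DMSO controls / Schedule: 1 h dye loading, 2 min kinetic read / Technique: kinetic fluorescence with BTC-AM dye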

Experiment [8] can be described thus: inhibitors of larval lipid processing in zebrafish, primary screen, whole organism, PED6 fluorescence, gall bladder and intestine (AID 686;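 active = a full or partial loss of lipid-probe fluorescence in the fish gall bladder, intestine or both, judged by eye; inactive = no fluorescence loss, or compound toxic to the fish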;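 note: larvae 5 to 7 days old with five fish per well; signal comes from phospholipase A2 cleavage of quenched PED6 carried via bile; overnight exposure to compound and PED6 before scoring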). Particulars: Zebrafish larvae PED6 lipid processing, fluorescence scoring; screened at 20 µM (by protocol). An outline of the steps:
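Doses: 20 µM single dose. Test system: live zebrafish larvae aged 5-7 days, whole organism. Quantity: five larvae per well. Measured by: By-eye fluorescence microscopy. Reagent: ingested quenched lipid PED6 at 100 nM. Read-out: visual per-well fluorescence inhibition score. Times: overnight exposure of larvae to compound plus PED6.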

Experiment [9] can be described thus: inhibitors of Chlamydomonas gravitaxis, primary screen, whole organism, Chlamydomonas reinhardtii, WT vs cilia-less mutant, absorbance, 96-well (AID 463189;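 active = inhibition at or above 50% relative to wild type and mutant plate controls; inactive = inhibition below 50%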;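 note: 0% = wild type cc124 cells in DMSO and 100% = ciliumless bld1 mutant cells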). Particulars: OD600 absorbance, 2 days, at 10 µM, stronger effect = higher value.
The mark [10] stands for this setting: measured here: cell density z-score.
The mark [11] stands for this setting: measured here: nuclear c-Myc green intensity z-score.
The mark [12] stands for this setting: measured here: nuclear pErk red intensity z-score, stronger effect = higher value.

Sequence of Dual specificity protein phosphatase 6 (Homo sapiens) (Q16828 whole entry, looked up): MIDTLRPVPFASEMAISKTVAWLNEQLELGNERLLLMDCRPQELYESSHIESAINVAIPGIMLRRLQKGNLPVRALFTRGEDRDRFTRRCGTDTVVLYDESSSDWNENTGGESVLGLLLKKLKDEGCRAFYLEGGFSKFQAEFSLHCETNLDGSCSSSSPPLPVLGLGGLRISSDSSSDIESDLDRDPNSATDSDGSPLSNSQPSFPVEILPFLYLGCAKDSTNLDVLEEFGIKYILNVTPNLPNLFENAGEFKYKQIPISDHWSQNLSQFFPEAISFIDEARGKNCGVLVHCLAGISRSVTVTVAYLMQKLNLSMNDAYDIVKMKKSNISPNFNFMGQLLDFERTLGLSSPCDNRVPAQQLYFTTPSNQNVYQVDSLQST
Sequence of Muscarinic acetylcholine receptor M4 (Homo sapiens) (P08173 whole entry, looked up): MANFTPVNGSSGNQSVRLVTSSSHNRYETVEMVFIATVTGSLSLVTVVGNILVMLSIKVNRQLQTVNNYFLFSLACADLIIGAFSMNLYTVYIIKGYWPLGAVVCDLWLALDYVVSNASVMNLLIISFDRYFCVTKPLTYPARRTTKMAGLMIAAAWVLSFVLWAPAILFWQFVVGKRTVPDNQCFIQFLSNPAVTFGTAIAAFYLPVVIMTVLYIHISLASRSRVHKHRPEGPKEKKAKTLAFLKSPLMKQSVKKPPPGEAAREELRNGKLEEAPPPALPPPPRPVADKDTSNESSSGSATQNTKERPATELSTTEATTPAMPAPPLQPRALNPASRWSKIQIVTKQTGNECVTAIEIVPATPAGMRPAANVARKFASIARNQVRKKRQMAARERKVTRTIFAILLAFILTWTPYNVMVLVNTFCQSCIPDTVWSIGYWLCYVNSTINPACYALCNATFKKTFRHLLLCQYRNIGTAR

One may read the inhibition as the drop in the measured response relative to a control, in per cent. Regarding `O=C(C(c1ccccc1)N1CCOCC1)N1CCOCC1` (centres undefined), the cell count in [1] came out at 733. Moreover, the inhibition is -13.6% (inactive) in experiment [1], -25.3% (inactive) in [2], -9.53% (inactive) in experiment [4] and -3.52% (inactive) in experiment [9]. In experiment [2], the nuclei count was determined as 159%. The values for the z-score in experiment [3] (setting [10]), in [3] (setting [11]) and in experiment [3] (setting [12]) were -0.0327, 1.84 and -0.87, respectively. Further, the fluorescence slope in experiment [5] was -0.431 (inactive); in experiment [7] it was 0.00553 (inactive). Besides, the NADPH fluorescence slope in [6] is -2.2e-05 (inactive). Besides, the compound was classed as inactive in experiment [8].

Consider `CCOc1ccc(-c2nc(C#N)c(NCC(C)C)o2)cc1`, for which the cell count in experiment [1] was 402. The inhibition in experiment [1] was -4% (inactive); in [2], -45.5% (inactive); in experiment [4], -2.69% (inactive); in experiment [9] it was -4.03% (inactive). The compound also gave a nuclei count in experiment [2] of 159%. Besides, the values for the z-score in experiment [3] (setting [10]), in [3] (setting [11]) and in experiment [3] (setting [12]) were -1.19, -0.813 and 2.25, respectively. Moreover, the values for the fluorescence slope in experiment [5] and in [7] were -0.474 (inactive) and 0.00573 (inactive), respectively. Further, in [6], the NADPH fluorescence slope is -8e-05 (inactive). Also, in experiment [8], the outcome was inactive.

Take `CCOc1ccc(N=C(NC#N)SCC(=O)NC2CC2)cc1`: in [1], the cell count worked out at 613. In addition, the inhibition in [1] is -1.5% (inactive); in [2], -40.6% (inactive); in experiment [4] it was -2.29% (inactive); in experiment [9] it was -3.68% (inactive). This compound also came in with a nuclei count in [2] of 161%. Moreover, the z-score in [3] (setting [10]) is 0.193; in [3] (setting [11]) it was 0.708; in experiment [3] (setting [12]), 0.295. Besides, the figures for the fluorescence slope in [5] and in experiment [7] were -0.491 (inactive) and 0.00628 (inactive), respectively. Besides, in experiment [6], the NADPH fluorescence slope is -4.8e-05 (inactive). The compound was classed as inactive in [8].

Regarding `O=C(/C=N/O)NCCCN1CCOCC1`, the cell count in experiment [1] came to 682. In addition, the inhibition in experiment [1] was -11.2% (inactive); in [2] it was 3.2% (inactive); in [4] it was -15.1% (inactive); in experiment [9] it was 5.9% (inactive). In addition, the nuclei count in [2] was 168%. Besides, the z-score in experiment [3] (setting [10]) is -1.5; in experiment [3] (setting [11]), -0.495; in experiment [3] (setting [12]), 2.77. Besides, the fluorescence slope in experiment [5] was -0.477 (inactive); in [7], 0.00666 (inactive). The NADPH fluorescence slope in experiment [6] is -7.4e-05 (inactive). Further, the compound was called inactive in experiment [8].

For `N#C/C(=C\c1c(N2CCC(C(N)=O)CC2)nc2ccccn2c1=O)S(=O)(=O)c1ccccc1`, the cell count in [1] was 444. Also, the inhibition in experiment [1] was -3.7% (inactive); in experiment [2], -112% (inactive); in experiment [4] it was 12.7% (inactive); in experiment [9] it was 4.15% (inactive). Besides, in [2], the nuclei count worked out at 144%. The z-score in experiment [3] (setting [10]) is 1.56; in experiment [3] (setting [11]) it was -0.902; in experiment [3] (setting [12]), -1.07. Further, the fluorescence slope was -0.423 (inactive) in [5] and 0.00437 (inactive) in [7]. The NADPH fluorescence slope in experiment [6] is -2.9e-05 (inactive). In addition, the outcome in experiment [8] was inactive.

For `CC1(C)Cc2c(C#N)c(SCCOc3ccccc3)nc(N3CCOCC3)c2CO1`, the cell count in experiment [1] is 387. The inhibition in experiment [1] was -7.4% (inactive); in experiment [2], -56.3% (inactive); in experiment [4], 5.42% (inactive); in experiment [9], 25.7% (inactive). The nuclei count in experiment [2] was 82.1%. For the same compound, the z-score is -1.25 in experiment [3] (setting [10]), 1.29 in experiment [3] (setting [11]) and 1.84 in experiment [3] (setting [12]). The fluorescence slope is -0.415 (inactive) in experiment [5] and 0.00791 (inactive) in [7]. Moreover, the NADPH fluorescence slope in experiment [6] was -3.7e-05 (inactive). Further, the result in experiment [8] was inactive.

Regarding `CC1(C)CC(=O)C2=C(C1)OC(N)=C(C#N)C21C(=O)N(CN2CCOCC2)c2ccccc21` (centres undefined), the cell count in experiment [1] is 371. Moreover, the inhibition in experiment [1] was -2.9% (inactive); in [2], -122% (inactive); in experiment [4], 19.4% (inactive); in experiment [9], 36.4% (inactive). For the same compound, the nuclei count in [2] worked out at 138%. The z-score in [3] (setting [10]) is 0.502; in experiment [3] (setting [11]), -1.1; in experiment [3] (setting [12]) it was -1.15. In addition, the fluorescence slope in experiment [5] was -0.479 (inactive); in [7], 0.00562 (inactive). Besides, the NADPH fluorescence slope in experiment [6] is -3.3e-05 (inactive). For the same compound, in experiment [8], the compound was called inactive.

As for `CCn1c(SCC(=O)NC2CCCCC2C)nnc1-c1ccc(OC)cc1` (centres undefined), the cell count in experiment [1] was determined as 430. Moreover, the inhibition is -4.4% (inactive) in experiment [1], -37.9% (inactive) in experiment [2], 7.73% (inactive) in experiment [4] and -4.06% (inactive) in experiment [9]. Besides, the nuclei count in [2] is 149%. Besides, the z-score in experiment [3] (setting [10]) was -0.0183; in experiment [3] (setting [11]) it was 0.142; in experiment [3] (setting [12]), 0.845. Besides, the values for the fluorescence slope in [5] and in experiment [7] were -0.45 (inactive) and 0.00502 (inactive), respectively. The NADPH fluorescence slope in experiment [6] is -0.000123 (inactive). For the same compound, the outcome in experiment [8] was inactive.

With `COc1ccccc1C1/C(=C(\O)c2ccc3c(c2)OCCO3)C(=O)C(=O)N1CCCN(C)C` (centres undefined), in [1], the cell count is 402. The inhibition in [1] was 2.9% (inactive); in experiment [2], -18% (inactive); in [4] it was -4.78% (inactive); in experiment [9], 12.8% (inactive). Further, the nuclei count in experiment [2] was determined as 134%. The z-score in experiment [3] (setting [10]) was 1.75; in [3] (setting [11]) it was -0.784; in [3] (setting [12]), 1.05. In addition, the fluorescence slope was -0.456 (inactive) in experiment [5] and 0.00501 (inactive) in experiment [7]. For the same compound, in experiment [6], the NADPH fluorescence slope is -7.9e-05 (inactive). The result in [8] was inactive.

On to `O=C1NCC(COCC2CC=CCC2)O1` (centres undefined), for which, in experiment [1], the cell count amounted to 574. Also, the inhibition in experiment [1] is -4% (inactive); in experiment [2] it was 50.9% (inactive); in experiment [4], 19.4% (inactive); in [9], 41.8% (inactive). Also, in experiment [2], the nuclei count amounted to 136%. Further, the z-score in experiment [3] (setting [10]) is 0.151; in experiment [3] (setting [11]) it was -0.463; in experiment [3] (setting [12]) it was -0.815. Also, the fluorescence slope in experiment [5] is -0.408 (inactive); in [7], 0.0053 (inactive). Moreover, the NADPH fluorescence slope in experiment [6] is -2.8e-05 (inactive). Also, the compound was classed as inactive in [8].

For `Cc1nnc2n(-c3ccccc3)c(=O)c3c4c(sc3n12)COC(C)(C)C4`, the cell count in experiment [1] worked out at 526. Further, the inhibition is -14.8% (inactive) in experiment [1], -32.4% (inactive) in [2], 24% (inactive) in [4] and 38.4% (inactive) in experiment [9]. Moreover, the nuclei count in experiment [2] amounted to 98.4%. Moreover, the z-score in experiment [3] (setting [10]) was 0.218; in [3] (setting [11]), -0.0554; in [3] (setting [12]) it was -0.749. The fluorescence slope was -0.48 (inactive) in [5] and 0.00589 (inactive) in experiment [7]. Also, the NADPH fluorescence slope in experiment [6] was 2.3e-05 (inactive). Moreover, in [8], the result was inactive.

On to `CCC(=O)Nc1c(C#N)c2nc3ccccc3nc2n1C1CCCCC1`, for which the cell count in [1] was 563. Moreover, the inhibition in experiment [1] is -4.1% (inactive); in [2], 6.8% (inactive); in [4], -2.09% (inactive); in experiment [9], 18.8% (inactive). This compound showed a nuclei count in [2] of 99.6%. The z-score in experiment [3] (setting [10]) is 0.5; in [3] (setting [11]), -1.07; in [3] (setting [12]), -5.03. Further, the fluorescence slope was -0.342 (inactive) in [5] and 0.00526 (inactive) in experiment [7]. In addition, the NADPH fluorescence slope in experiment [6] is 4.3e-06 (inactive). Besides, the call in [8] was inactive.

`O=C(CC1SC2=NCCN2C1=O)Nc1ccccc1` (centres undefined): the cell count in [1] was found to be 693. The inhibition is -7.8% (inactive) in [1], -79.2% (inactive) in experiment [2], 18.6% (inactive) in [4] and -0.757% (inactive) in [9]. Moreover, the nuclei count in [2] was 167%. Also, the z-score in experiment [3] (setting [10]) was -0.578; in experiment [3] (setting [11]) it was 0.509; in [3] (setting [12]), 0.504. Further, the fluorescence slope in experiment [5] was -0.42 (inactive); in [7] it was 0.00447 (inactive). Moreover, the NADPH fluorescence slope in experiment [6] was -5.8e-05 (inactive). Moreover, the outcome in experiment [8] was inactive.

The values are drawn from PubChem BioAssay.
